# ChEMBL document CHEMBL3407457, “Microwave-assisted synthesis of certain pyrrolylpyridines, some derived ring systems and their evaluation as anticancer and antioxidant agents” (Eur J Med Chem, 2015)
# Activity calls are given as the source filed them. No cut-off for these calls is given here.
# Columns and labels:
# [1] = Antioxidant activity assessed as DPPH radical scavenging activity at 10^-4 M incubated for 30 mins by spectrophotometry; type: physicochemical; conditions: 0.5 h, 100 µM
# How it was run: (§1)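 Compound at 10^-3 or 10^-4 M mixed with methanolic DPPH (0.1 mL of 1 mM stock; 3 mL total volume), shaken, kept in the dark 30 min at room temperature. Absorbance read at 517 nm. Scavenging (%) = (A_control − A_sample)/A_control × 100, where the control is DPPH in methanol alone. BHT served as reference antioxidant. Triplicate, mean ± SD of three independent experiments.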
# [2] = Antioxidant activity assessed as DPPH radical scavenging activity at 10^-3 M incubated for 30 mins by spectrophotometry; type: physicochemical; conditions: 0.5 h, 1000 µM; how it was run: as §1
# [3] = Growth inhibition of human EKVX cells at 10 uM after 48 hrs by sulforhodamine B assay; type: functional; conditions: read-out: GI
# How it was run: (§2)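 NCI-60 primary screen: cells given a single 10 µM dose under 48 h continuous exposure. Growth/viability estimated by sulforhodamine B protein assay. Reported as percent growth of treated cells (mean graph), expressed as percent growth inhibition.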
# [4] = Growth inhibition of human HOP92 cells at 10 uM after 48 hrs by sulforhodamine B assay; type: functional; conditions: HOP-92, 48 h, read-out: GI; how it was run: as §2
# [5] = tested on: NCI-H522; assay: Growth inhibition of human NCI-H522 cells at 10 uM after 48 hrs by sulforhodamine B assay; type: functional; conditions: NCI-H522, 48 h, read-out: GI; how it was run: as §2
# [6] = Growth inhibition of human HCT116 cells at 10 uM after 48 hrs by sulforhodamine B assay; type: functional; conditions: HCT-116, 48 h, read-out: GI; how it was run: as §2
# [7] = Growth inhibition of human HCT15 cells at 10 uM after 48 hrs by sulforhodamine B assay; type: functional; conditions: HCT-15, 48 h, read-out: GI; how it was run: as §2
# [8] = tested on: Hs-578T; assay: Growth inhibition of human Hs 578T cells at 10 uM after 48 hrs by sulforhodamine B assay; type: functional; how it was run: as §2
# [9] = tested on: MDA-MB-468; assay: Growth inhibition of human MDA-MB-468 cells at 10 uM after 48 hrs by sulforhodamine B assay; type: functional; how it was run: as §2
# [10] = tested on: T47D; assay: Growth inhibition of human T47D cells at 10 uM after 48 hrs by sulforhodamine B assay; type: functional; conditions: read-out: GI; how it was run: as §2
# [11] = tested on: IGROV-1; assay: Growth inhibition of human IGROV1 cells at 10 uM after 48 hrs by sulforhodamine B assay; type: functional; conditions: IGROV-1, 48 h, read-out: GI; how it was run: as §2
# [12] = Growth inhibition of human OVCAR4 cells at 10 uM after 48 hrs by sulforhodamine B assay; type: functional; conditions: OVCAR-4, 48 h, read-out: GI; how it was run: as §2
# [13] = tested on: CCRF-CEM; assay: Growth inhibition of human CCRF-CEM cells at 10 uM after 48 hrs by sulforhodamine B assay; type: functional; conditions: read-out: GI; how it was run: as §2
# [14] = tested on: HL-60(TB); assay: Growth inhibition of human HL-60(TB) cells at 10 uM after 48 hrs by sulforhodamine B assay; type: functional; conditions: HL-60, 48 h, read-out: GI
# How it was run: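 NCI-60 one-dose primary screen, HL-60(TB) within the leukemia subpanel. Single 10 µM concentration, 48 h continuous exposure. Growth estimated by sulforhodamine B protein assay. Percent growth of treated cells expressed as percentage growth inhibition (GI%).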
# [15] = tested on: K562; assay: Growth inhibition of human K562 cells at 10 uM after 48 hrs by sulforhodamine B assay; type: functional; conditions: K562, 48 h, read-out: GI; how it was run: as §2
# [16] = Growth inhibition of human MOLT4 cells at 10 uM after 48 hrs by sulforhodamine B assay; type: functional; conditions: MOLT-4, 48 h, read-out: GI; how it was run: as §2
# [17] = Growth inhibition of human RPMI8226 cells at 10 uM after 48 hrs by sulforhodamine B assay; type: functional; conditions: RPMI-8226, 48 h, read-out: GI; how it was run: as §2
# [18] = tested on: A498; assay: Growth inhibition of human A498 cells at 10 uM after 48 hrs by sulforhodamine B assay; type: functional; conditions: A498, 48 h, read-out: GI; how it was run: as §2
# [19] = tested on: ACHN; assay: Growth inhibition of human ACHN cells at 10 uM after 48 hrs by sulforhodamine B assay; type: functional; conditions: read-out: GI; how it was run: as §2
# [20] = tested on: CAKI-1; assay: Growth inhibition of human CAKI-1 cells at 10 uM after 48 hrs by sulforhodamine B assay; type: functional; how it was run: as §2
# [21] = Growth inhibition of human UO31 cells at 10 uM after 48 hrs by sulforhodamine B assay; type: functional; conditions: UO-31, 48 h, read-out: GI; how it was run: as §2
# [22] = Growth inhibition of human LOXIMVI cells at 10 uM after 48 hrs by sulforhodamine B assay; type: functional; conditions: LOX IMVI, read-out: GI; how it was run: as §2
# [23] = tested on: SK-MEL-5; assay: Growth inhibition of human SK-MEL-5 cells at 10 uM after 48 hrs by sulforhodamine B assay; type: functional; conditions: SK-MEL-5, 48 h, read-out: GI; how it was run: as §2
# [24] = Growth inhibition of human UACC62 cells at 10 uM after 48 hrs by sulforhodamine B assay; type: functional; conditions: UACC-62, 48 h, read-out: GI; how it was run: as §2
# [25] = Growth inhibition of human PC3 cells at 10 uM after 48 hrs by sulforhodamine B assay; type: functional; conditions: PC-3, 48 h, read-out: GI; how it was run: as §2
# [26] = tested on: SNB-75; assay: Growth inhibition of human SNB75 cells at 10 uM after 48 hrs by sulforhodamine B assay; type: functional; conditions: SNB-75, 48 h, read-out: GI; how it was run: as §2
# [27] = tested on: U-251; assay: Growth inhibition of human U251 cells at 10 uM after 48 hrs by sulforhodamine B assay; type: functional; conditions: U-251, 48 h, read-out: GI; how it was run: as §2
# [28] = tested on: CCRF-CEM; assay: Growth inhibition of human CCRF-CEM cells after 48 hrs by sulforhodamine B assay; type: functional
# How it was run: (§3)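 NCI-60 five-dose screen: cells incubated 48 h with five concentrations (0.01-100 µM), read by sulforhodamine B protein assay. Log concentration-% growth inhibition curves gave GI50 (50% decrease in net growth), TGI (total growth inhibition) and LC50 (net 50% loss of initial cells). 5-FU positive control.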
# [29] = tested on: HL-60(TB); assay: Growth inhibition of human HL-60(TB) cells after 48 hrs by sulforhodamine B assay; type: functional; conditions: HL-60, 48 h
# How it was run: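 NCI-60 five-dose screen, HL-60(TB) being one of the leukemia subpanel lines. Cells exposed to five concentrations (0.01-100 µM) for 48 h. GI50 (concentration giving 50% decrease in net cell growth) read from log concentration-% growth inhibition curves; TGI and LC50 also derived. 5-fluorouracil as positive control.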
# [30] = Growth inhibition of human MOLT4 cells after 48 hrs by sulforhodamine B assay; type: functional; conditions: MOLT-4, 48 h; how it was run: as §3
# [31] = Growth inhibition of human RPMI8226 cells after 48 hrs by sulforhodamine B assay; type: functional; conditions: RPMI-8226, 48 h; how it was run: as §3
# [32] = tested on: SR; assay: Growth inhibition of human SR cells after 48 hrs by sulforhodamine B assay; type: functional; how it was run: as §3
# [33] = Growth inhibition of human EKVX cells after 48 hrs by sulforhodamine B assay; type: functional; how it was run: as §3
# [34] = tested on: HOP-62; assay: Growth inhibition of human HOP62 cells after 48 hrs by sulforhodamine B assay; type: functional; conditions: HOP-62, 48 h; how it was run: as §3
# [35] = Growth inhibition of human HOP92 cells after 48 hrs by sulforhodamine B assay; type: functional; conditions: HOP-92, 48 h; how it was run: as §3
# [36] = tested on: NCI-H226; assay: Growth inhibition of human NCI-H226 cells after 48 hrs by sulforhodamine B assay; type: functional; conditions: NCI-H226, 48 h; how it was run: as §3
# [37] = tested on: NCI-H522; assay: Growth inhibition of human NCI-H522 cells after 48 hrs by sulforhodamine B assay; type: functional; conditions: NCI-H522, 48 h; how it was run: as §3
# [38] = Growth inhibition of human HCT116 cells after 48 hrs by sulforhodamine B assay; type: functional; conditions: HCT-116, 48 h; how it was run: as §3
# [39] = tested on: SF-268; assay: Growth inhibition of human SF268 cells after 48 hrs by sulforhodamine B assay; type: functional; conditions: SF-268, 48 h; how it was run: as §3
# [40] = Growth inhibition of human SF539 cells after 48 hrs by sulforhodamine B assay; type: functional; conditions: SF-539, 48 h; how it was run: as §3
# [41] = tested on: SNB-75; assay: Growth inhibition of human SNB75 cells after 48 hrs by sulforhodamine B assay; type: functional; conditions: SNB-75, 48 h; how it was run: as §3
# [42] = Growth inhibition of human UACC62 cells after 48 hrs by sulforhodamine B assay; type: functional; conditions: UACC-62, 48 h; how it was run: as §3
# [43] = tested on: IGROV-1; assay: Growth inhibition of human IGROV1 cells after 48 hrs by sulforhodamine B assay; type: functional; conditions: IGROV-1, 48 h; how it was run: as §3
# [44] = Growth inhibition of human OVCAR4 cells after 48 hrs by sulforhodamine B assay; type: functional; conditions: OVCAR-4, 48 h; how it was run: as §3
# [45] = tested on: A498; assay: Growth inhibition of human A498 cells after 48 hrs by sulforhodamine B assay; type: functional; conditions: A498, 48 h; how it was run: as §3
# [46] = tested on: SN12C; assay: Growth inhibition of human SN12C cells after 48 hrs by sulforhodamine B assay; type: functional; how it was run: as §3
# [47] = Growth inhibition of human UO31 cells after 48 hrs by sulforhodamine B assay; type: functional; conditions: UO-31, 48 h; how it was run: as §3
# [48] = tested on: DU-145; assay: Growth inhibition of human DU145 cells after 48 hrs by sulforhodamine B assay; type: functional; conditions: DU-145, 48 h; how it was run: as §3
# [49] = tested on: MCF7; assay: Growth inhibition of human MCF7 cells after 48 hrs by sulforhodamine B assay; type: functional; conditions: MCF7, 48 h; how it was run: as §3
# [50] = tested on: MDA-MB-231; assay: Growth inhibition of human MDA-MB-231 cells after 48 hrs by sulforhodamine B assay; type: functional; conditions: MDA-MB-231, 48 h; how it was run: as §3
# [51] = Growth inhibition of human BT549 cells after 48 hrs by sulforhodamine B assay; type: functional; conditions: BT-549, 48 h; how it was run: as §3
smiles,measurement,setting,value
CC1CCCc2c1nc1[nH]c(=S)nc(N)c1c2-c1cccn1C (stereo unspecified),inhibition (INH),[1],14%
same,inhibition (INH),[2],26%
same,inhibition of growth at 10 µM,[3],18.9%
same,inhibition of growth at 10 µM,[4],36.4%
same,inhibition of growth at 10 µM,[5],29.7%
same,inhibition of growth at 10 µM,[6],22.6%
same,inhibition of growth at 10 µM,[7],13.4%
same,growth inhibition (GI),[8],inactive
same,growth inhibition (GI),[9],inactive
same,inhibition of growth at 10 µM,[10],40.1%
same,inhibition of growth at 10 µM,[11],34.4%
same,inhibition of growth at 10 µM,[12],13.8%
same,inhibition of growth at 10 µM,[13],26.7%
same,inhibition of growth at 10 µM,[14],33.2%
same,inhibition of growth at 10 µM,[15],29.6%
same,inhibition of growth at 10 µM,[16],32.6%
same,inhibition of growth at 10 µM,[17],51.9%
same,inhibition of growth at 10 µM,[18],41.3%
same,inhibition of growth at 10 µM,[19],15.2%
same,growth inhibition (GI),[20],inactive
same,inhibition of growth at 10 µM,[21],34.7%
same,inhibition of growth at 10 µM,[22],10.7%
same,inhibition of growth at 10 µM,[23],18.4%
same,inhibition of growth at 10 µM,[24],23.5%
same,inhibition of growth at 10 µM,[25],19.8%
same,inhibition of growth at 10 µM,[26],17.5%
same,inhibition of growth at 10 µM,[27],21.4%
CC1CCCc2c1nc(N)c(C#N)c2-c1cccn1C (stereo unspecified),inhibition (INH),[1],9%
same,inhibition (INH),[2],16%
same,GI50,[28],> 100 µM
same,GI50,[29],0.42 µM
same,GI50,[30],> 100 µM
same,GI50,[31],79.4 µM
same,GI50,[32],3.39 µM
same,TGI,[32],20.4 µM
same,CC50,[32]; read-out: LC50 (the source's name),91.2 µM
same,GI50,[33],> 100 µM
same,GI50,[34],> 100 µM
same,GI50,[35],47.9 µM
same,GI50,[36],64.6 µM
same,GI50,[37],66.1 µM
same,GI50,[38],> 100 µM
same,GI50,[39],> 100 µM
same,GI50,[40],> 100 µM
same,GI50,[41],22.4 µM
same,TGI,[41],85.1 µM
same,GI50,[42],33.1 µM
same,GI50,[43],70.8 µM
same,GI50,[44],77.6 µM
same,GI50,[45],91.2 µM
same,GI50,[46],30.2 µM
same,GI50,[47],> 100 µM
same,GI50,[48],> 100 µM
same,GI50,[49],> 100 µM
same,GI50,[50],69.2 µM
same,GI50,[51],69.1 µM
